Test results taken from PubChem BioAssay.
The source made the active and inactive calls.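 Rule for the calls, unless noted: active = viability loss from added drug above about 55%, and viability with drug at most 40%, in both replicates (limit read from the data, passing the limit was not always enough); inconclusive = both conditions met in only one replicate; inactive = neither replicate meets both conditions.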

Legend:
[1] = SK-BR-3 cell growth inhibitors, pilot screen, 24 h, human (AID 572;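 active = viability at or below 10% of carrier control in both of two separate runs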;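 note: compound exposure lasted between 18 and 24 h rather than exactly 24 h; 100% = carrier-treated control wells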); conditions: SK-BR-3 viability, CellTiter-Glo luminescence, at 10 µM, stronger effect = lower value
[2] = HUVEC growth inhibition – cell-based, human, primary screen (AID 575;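 active = viability at or below 30% in both replicate assays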;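 note: 100% = median of untreated cell wells with 0.1% DMSO on each plate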); conditions: HUVEC proliferation, CellTiter-Glo luminescence, 72 h; at 10 µM; stronger effect = lower value
Summary of the method: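 Assay system: Primary human umbilical vein endothelial cells | Quantity: 1250 cells per well | Medium: Supplemented EBM, 2% fetal bovine serum | Detection: CellTiter-Glo luminescence measuring cellular ATP | Read-out: % viability vs DMSO wells | Plate: Collagen-coated 384-well format | Times: 72 h exposure, 37 °C, 5% CO2, 30 min RT equilibration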

[3] = growth inhibitors of H69AR lung tumor, primary screen, human, duplicate replicates (AID 580;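 active = viability at or under a set limit in both replicates, limit being median viability minus 3 SD, cut at about 48% in these data, passing the limit was not always enough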;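 note: 100% = mean luminescence of untreated wells and 0% = no signal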); conditions: H69AR lung tumor cells viability, ATP luminescence, 72 h; at 10 µM; stronger effect = lower value
[4] = reversal of MRP1-mediated doxorubicin resistance, pilot screen, H69AR cells, doxorubicin co-treatment (AID 601); conditions: CellTiter-Glo, 72 h, at 10 µM; for differential viability (reversal): stronger effect = higher value
[5] = 384-well plate pilot, post-Golgi transport modulator project, inhibition of yeast transport mutant growth (AID 636; in the data active = inhibition above about 31%); conditions: absorbance 615 nm, about 18 h, stronger effect = higher value
[6] = growth suppression of yeast trafficking mutant, preliminary HTS, modulators of trafficking downstream of Golgi apparatus project, 1536-format plate, OD 615 nm (AID 637; in the data active = inhibition above about 30%); conditions: yeast transport mutant growth, absorbance 615 nm, 18 h; stronger effect = higher value
[7] = H69AR cells + 2 uM doxorubicin, measured here: viability with 2 uM doxorubicin, stronger effect = lower value
[8] = H69AR cells, compound alone cytotoxicity

| Structure (SMILES) | viability [1] | viability [2] | viability [3] | differential viability (reversal) ([4]; H69AR cells + 2 uM doxorubicin) | viability [4, 7] [%] | viability [4, 8] [%] | inhibition [5] | inhibition [6] |
| --- | --- | --- | --- | --- | --- | --- | --- | --- |
| O=C(Nc1ccccc1Cl)c1c(F)c(F)c(F)c(F)c1F | 106% (inactive) | 106% (inactive) | 90.2% (inactive) | -7.56% (inactive) | 97.8 | 90.2 | 3.15% (inactive) | 7.09% (inactive) |
| COc1cc(NS(=O)(=O)c2ccc(N)cc2)nc(OC)n1 | 109% (inactive) | 80.7% (inactive) | 100% (inactive) | 11.7% (inactive) | 88.4 | 100 | 1.43% (inactive) | 3.83% (inactive) |
| Cc1ccc2nc(/C(C#N)=N/O)[nH]c2c1 | 115% (inactive) | 84.9% (inactive) | 78.2% (inactive) | -2.1% (inactive) | 80.3 | 78.2 | -4.53% (inactive) | 0% (inactive) |
| Cc1ccc2cc(CN(Cc3ccc(F)cc3)Cc3nnnn3C3CCCC3)c(=O)[nH]c2c1 | 100% (inactive) | 71.2% (inactive) | 78.7% (inactive) | 4.34% (inactive) | 74.4 | 78.7 | -4.19% (inactive) | 3.09% (inactive) |
| COc1ccc(CCN2C(=O)CC(N3CCN(S(=O)(=O)c4ccccc4)CC3)C2=O)cc1 (stereo unspecified) | 103% (inactive) | 107% (inactive) | 96.7% (inactive) | -9.06% (inactive) | 106 | 96.7 | 2.05% (inactive) | -0.36% (inactive) |
| COc1ccc(CCN2CC(O)=C(c3nc4ccccc4c(=O)[nH]3)C2=N)cc1OC | 105% (inactive) | 85.6% (inactive) | 80.8% (inactive) | -4.8% (inactive) | 85.6 | 80.8 | -1.95% (inactive) | 1.8% (inactive) |
| S=c1[nH]nc(Cc2ccccc2)n1Cc1ccco1 | 78% (inactive) | 108% (inactive) | 96.3% (inactive) | -2.76% (inactive) | 99.1 | 96.3 | -1.64% (inactive) | -6.94% (inactive) |
| Cc1ccc(C2=Nc3ccccc3NC(C)(c3ccc(C)o3)C2)o1 (stereo unspecified) | 95% (inactive) | 79% (inactive) | 64% (inactive) | -10.7% (inactive) | 74.7 | 64 | 3.97% (inactive) | 27.1% (inactive) |
| CCCN(CCC)C(=O)CC(c1ccc(F)cc1)c1ccco1 (stereo unspecified) | 71% (inactive) | 80.7% (inactive) | 80.8% (inactive) | -6.06% (inactive) | 86.8 | 80.8 | -5.48% (inactive) | -0.91% (inactive) |
| O=C(c1cccnc1)N1CCN(C(=O)c2ccccc2F)CC1 | 97% (inactive) | 98.5% (inactive) | 97.2% (inactive) | 11.5% (inactive) | 85.7 | 97.2 | -4% (inactive) | -5.09% (inactive) |
| Cc1ccc(Cn2nnc(C(=O)Nc3cccc(C)c3C)c2N)cc1 | 97% (inactive) | 63.1% (inactive) | 86.2% (inactive) | -7.94% (inactive) | 94.1 | 86.2 | -6.1% (inactive) | -2.3% (inactive) |
| CCOC(=O)C1=C[C@]2(CC)CCCN3CCc4c(n1c1ccccc41)[C@@H]32 | 70% (inactive) | 49.9% (inactive) | 80.1% (inactive) | 16.4% (inactive) | 63.7 | 80.1 | -0.26% (inactive) | -1.67% (inactive) |
| O=S(=O)(Nc1nc2ccccc2nc1NCc1ccco1)c1cccs1 | 91% (inactive) | 100% (inactive) | 29% (active) | -23% (inactive) | 51.9 | 29 | -5.68% (inactive) | 0.73% (inactive) |
| Cc1ccc(S(=O)(=O)N2CCN(C(=O)c3cc(=O)[nH]c4ccccc34)CC2)c(C)c1 | 66% (inactive) | 82.8% (inactive) | 83.3% (inactive) | 3.45% (inactive) | 79.8 | 83.3 | -9.04% (inactive) | 2.74% (inactive) |
| CN1[C@@H]2CC(OC(=O)[C@H](CO)c3ccccc3)C[C@H]1[C@@H]1O[C@@H]12 (stereo partly specified) | 104% (inactive) | 96.7% (inactive) | 102% (inactive) | 6.26% (inactive) | 95.3 | 102 | -2.08% (inactive) | -2.83% (inactive) |
| COC(=O)c1ccccc1OCC(=O)NC1CCCCC1 | 96% (inactive) | 106% (inactive) | 90.2% (inactive) | -1.72% (inactive) | 91.9 | 90.2 | -5.21% (inactive) | -6.77% (inactive) |
| CCOc1cc(C(=O)Nc2ncccn2)cc(OCC)c1OCC | 117% (inactive) | 105% (inactive) | 87.5% (inactive) | 4.8% (inactive) | 82.7 | 87.5 | -2.86% (inactive) | 5.08% (inactive) |
